Source: ChEMBL document CHEMBL3526038, “The role of a basolateral transporter in rosuvastatin transport and its interplay with apical breast cancer resistance protein in polarized cell monolayer systems” (Drug Metab Dispos, 2012)
One block for each compound: values may come before it.

Assays:
[1] = Apparent permeability from apical to basolateral side of human Caco2 cells at 2 uM after 60 to 120 mins; assay type: ADME, cell-based; conditions: Caco-2
Summary of the method: (§1)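 Monolayers on collagen-coated polycarbonate Transwells (0.4 μm pores), seeded at 60,000 cells/cm². Caco-2 were used at 21-28 days (TEER > 450 Ω·cm²); BCRP-MDCK at 7-11 days (TEER > 1200 Ω·cm²), stably expressing human ABCG2 R482 under neomycin selection. Rosuvastatin 2 μM in HBSSg pH 7.4 was dosed apically or basolaterally at 37°C. Samples were taken at 60 and 120 min for LC-MS/MS. Papp was determined; ER = Papp B-to-A / Papp A-to-B; triplicate.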

[2] = Apparent permeability from basolateral to apical side of human Caco2 cells at 2 uM after 60 to 120 mins; assay type: ADME, cell-based; conditions: Caco-2; summary of the method: as §1
[3] = Efflux ratio of apparent permeability from basolateral to apical over apical to basolateral side of human Caco2 cells at 2 uM after 60 to 120 mins; assay type: ADME, cell-based; conditions: Caco-2; summary of the method: as §1
[4] = Apparent permeability from apical to basolateral side of MDCK cells at 2 uM after 60 to 120 mins; assay type: ADME, cell-based, Canis lupus familiaris; conditions: dog; summary of the method: as §1
[5] = Apparent permeability from basolateral to apical side of MDCK cells at 2 uM after 60 to 120 mins; assay type: ADME, cell-based, Canis lupus familiaris; conditions: dog; summary of the method: as §1
[6] = Efflux ratio of apparent permeability from basolateral to apical over apical to basolateral side of MDCK cells at 2 uM after 60 to 120 mins; assay type: ADME, cell-based, Canis lupus familiaris; conditions: dog; summary of the method: as §1
BCRP [7] = experiment: Apparent permeability from apical to basolateral side of MDCK cells overexpressing BCRP at 2 uM after 60 to 120 mins; assay type: ADME, cell-based, Canis lupus familiaris; conditions: dog; summary of the method: as §1
BCRP [8] = experiment: Apparent permeability from basolateral to apical side of MDCK cells overexpressing BCRP at 2 uM after 60 to 120 mins; assay type: ADME, cell-based, Canis lupus familiaris; conditions: dog; summary of the method: as §1
BCRP [9] = experiment: Efflux ratio of apparent permeability from basolateral to apical over apical to basolateral side of MDCK cells overexpressing BCRP at 2 uM after 60 to 120 mins; assay type: ADME, cell-based, Canis lupus familiaris; conditions: dog; summary of the method: as §1
[10] = Cmax in healthy human at 20 mg, po; conditions: in vivo
[11] = Cellular uptake in human Caco2 cells after 30 mins by Michaelis-Menten equation analysis; assay type: ADME, cell-based, Caco-2
Summary of the method: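 Caco-2 monolayers (21-28 days). Rosuvastatin at various concentrations was dosed basolaterally in HBSSg pH 7.4 and incubated 30 min at 37°C. Apical samples and ice-cold-washed, acetonitrile-lysed cells were analysed by LC-MS/MS. Total uptake was fitted by nonlinear regression to saturable plus nonsaturable components to give Km; mean ± S.D., n = 3.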

[12] = Oral bioavailability in human at 40 mg; assay type: ADME, organism-based; conditions: in vivo
Homo sapiens = experiment: Total clearance in human at 40 mg, po; assay type: ADME, organism-based; conditions: in vivo
[13] = Partition coefficient, pKa of the compound; assay type: physicochemical; conditions: octanol/water
[14] = Activity at OSTalpha/OSTbeta in human Caco2 cells assessed as drug transport from basolateral to apical side at 2 uM in presence of chenodoxycholate relative to control; assay type: ADME, cell-based; conditions: caco-2, 2 µM
[15] = Activity at OSTalpha/OSTbeta in human Caco2 cells assessed as drug transport from basolateral to apical side at 2 uM in presence of lithocholate acid relative to control; assay type: ADME, cell-based; conditions: caco-2, 2 µM
[16] = Activity at OSTalpha/OSTbeta in human Caco2 cells assessed as drug transport from basolateral to apical side at 2 uM in presence of taurocholate relative to control; assay type: ADME, cell-based; conditions: caco-2, 2 µM
[17] = Activity at OSTalpha/OSTbeta in human Caco2 cells assessed as drug transport from basolateral to apical side at 2 uM in presence of taurolithocholate relative to control; assay type: ADME, cell-based; conditions: caco-2, 2 µM
[18] = Activity at OSTalpha/OSTbeta in human Caco2 cells assessed as drug transport from basolateral to apical side at 2 uM in presence of dehydroepiandrosterone sulfate relative to control; assay type: ADME, cell-based; conditions: caco-2, 2 µM
[19] = Activity at OSTalpha/OSTbeta in human Caco2 cells assessed as drug transport from basolateral to apical side at 2 uM in presence of digoxin relative to control; assay type: ADME, cell-based; conditions: caco-2, 2 µM
[20] = Activity at OSTalpha/OSTbeta in human Caco2 cells assessed as drug transport from basolateral to apical side at 2 uM in presence of estrone 3-sulfate relative to control; assay type: ADME, cell-based; conditions: caco-2, 2 µM
[21] = Activity at OSTalpha/OSTbeta in human Caco2 cells assessed as drug transport from basolateral to apical side at 2 uM in presence of spironolactone relative to control; assay type: ADME, cell-based; conditions: caco-2, 2 µM
[22] = Activity at OSTalpha/OSTbeta in human Caco2 cells assessed as drug transport from basolateral to apical side at 2 uM in presence of bromosulfophthalein relative to control; assay type: ADME, cell-based; conditions: caco-2, 2 µM
[23] = Activity at OSTalpha/OSTbeta in human Caco2 cells assessed as drug transport from basolateral to apical side at 2 uM in presence of indomethacin relative to control; assay type: ADME, cell-based; conditions: caco-2, 2 µM
[24] = Activity at OSTalpha/OSTbeta in human Caco2 cells assessed as drug transport from basolateral to apical side at 2 uM in presence of probenecid relative to control; assay type: ADME, cell-based; conditions: caco-2, 2 µM
[25] = Activity at OSTalpha/OSTbeta in human Caco2 cells assessed as drug transport from basolateral to apical side at 2 uM in presence of rifamycin relative to control; assay type: ADME, cell-based; conditions: caco-2, 2 µM
[26] = Activity at OSTalpha/OSTbeta in human Caco2 cells assessed as drug transport from apical to basolateral side at 50 uM in presence of 10 uM taurolithocholate relative to control; assay type: ADME, cell-based; conditions: caco-2, 50 µM
Summary of the method: (§2)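 Caco-2 monolayers (21-28 days, TEER > 450 Ω·cm²). Rosuvastatin 50 μM was dosed apically with 10 μM atenolol as a low-permeability marker, in HBSSg/MES at pH 5.5. Basolateral buffer was HBSSg/HEPES pH 7.4, with or without tauroolithocholate (10, 50 or 100 μM). Incubated at 37°C. Basolateral samples were taken at 15, 30 and 60 min and measured by LC-MS/MS. Efflux was normalised to BCA protein and expressed as % control; triplicate.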

[27] = Activity at OSTalpha/OSTbeta in human Caco2 cells assessed as drug transport from apical to basolateral side at 50 uM in presence of 50 uM taurolithocholate relative to control; assay type: ADME, cell-based; conditions: caco-2, 50 µM; summary of the method: as §2
[28] = Activity at OSTalpha/OSTbeta in human Caco2 cells assessed as drug transport from apical to basolateral side at 50 uM in presence of 100 uM taurolithocholate relative to control; assay type: ADME, cell-based; conditions: caco-2, 50 µM; summary of the method: as §2

Papp A→B at 2 µM [1]: 3.92 ×10⁻⁶ cm/s
Papp B→A at 2 µM [2]: 41.1 ×10⁻⁶ cm/s
efflux ratio at 2 µM [3]: 10.5
Papp A→B at 2 µM [4]: 4.32 ×10⁻⁶ cm/s
Papp B→A at 2 µM [5]: 13.6 ×10⁻⁶ cm/s
efflux ratio at 2 µM [6]: 3.1
Papp A→B at 2 µM (BCRP [7]): 1.31 ×10⁻⁶ cm/s
Papp B→A at 2 µM (BCRP [8]): 45.1 ×10⁻⁶ cm/s
efflux ratio at 2 µM (BCRP [9]): 34.5
SMILES: COc1cc2nc(N3CCN(C(=O)c4ccco4)CC3)nc(N)c2cc1OC [PRAZOSIN]

Cmax [10]: 6 nM
Km at 0.5 h ([11]; human, Caco-2 cells): 4.21 µM
Jmax ([11]; human, caco-2, 0.5 h): 24.64 pmol/min/mg
bioavailability [12]: 20%
CL (Homo sapiens): 70%
Papp A→B at 2 µM [1]: 0.25 ×10⁻⁶ cm/s
Papp B→A at 2 µM [2]: 20.7 ×10⁻⁶ cm/s
efflux ratio at 2 µM [3]: 83.2
Papp A→B at 2 µM [4]: 0.43 ×10⁻⁶ cm/s
Papp B→A at 2 µM [5]: 0.49 ×10⁻⁶ cm/s
efflux ratio at 2 µM [6]: 1.1
Papp A→B at 2 µM (BCRP [7]): 0.28 ×10⁻⁶ cm/s
Papp B→A at 2 µM (BCRP [8]): 1.63 ×10⁻⁶ cm/s
efflux ratio at 2 µM (BCRP [9]): 5.8
pKa [13]: 4.2
Drug transport [14]: 27.9%
Drug transport [15]: 42.6%
Drug transport [16]: 29.1%
Drug transport [17]: 30.1%
Drug transport [18]: 38.1%
Drug transport [19]: 43.9%
Drug transport [20]: 28.7%
Drug transport [21]: 35.1%
Drug transport [22]: 23.5%
Drug transport [23]: 32.7%
Drug transport [24]: 73.8%
Drug transport [25]: 21.4%
Drug transport [26]: 338%
Drug transport [27]: 436%
Drug transport [28]: 359%
SMILES: CC(C)c1nc(N(C)S(C)(=O)=O)nc(-c2ccc(F)cc2)c1/C=C/[C@@H](O)C[C@@H](O)CC(=O)[O-].CC(C)c1nc(N(C)S(C)(=O)=O)nc(-c2ccc(F)cc2)c1/C=C/[C@@H](O)C[C@@H](O)CC(=O)[O-].[Ca+2] [ROSUVASTATIN CALCIUM]
Kd ([11]; caco-2): 0.9985 µL/min/mg
